Published values gathered from unrelated publications.
Each line is one published result; the experiments were not run side by side. pIC50: −log10 of the molar value.

SMILES | tested on | test | system | conditions | endpoint | value
CC(=O)O[C@H]1C(=O)[C@@]2(C)[C@H]([C@H](OC(=O)c3ccccc3)[C@]3(O)C[C@H](OC(=O)[C@H](O)[C@@H](NC(=O)c4ccccc4)c4ccccc4)C(C)=C1C3(C)C)[C@]1(OC(C)=O)CO[C@@H]1C[C@@H]2O | L02 | cell growth or viability, CCK-8 |  | 12.5 µM, 72 h | inhibition | > 90%
COc1ncc(-c2cn([C@@H]3O[C@](F)(CO)[C@@H](O)[C@H]3O)cn2)c(N)n1 | Severe acute respiratory syndrome coronavirus 2 | viral replication, inhibitor | A549-ACE2 | 24 h | pIC50 | < 4.00
Cc1ccc(C=NNC(=S)N[N+](=O)[O-])cc1 | Leishmania tropica | parasite growth | J774.A1 | 72 h, intracellular, amastigote | pIC50 | 3.48
Nc1ncncc1-c1cn([C@@H]2O[C@](F)(CO)[C@@H](O)[C@H]2O)cn1 | Severe acute respiratory syndrome coronavirus 2 | viral replication, inhibitor | A549-ACE2 | 24 h | pIC50 | < 4.00
CC1=NN(c2ccc(C)c(C)c2)C(=O)/C1=N\Nc1cccc(-c2cccc(C(=O)O)c2)c1O | Severe acute respiratory syndrome coronavirus 2 | viral replication, inhibitor | Calu-3 | replicon | pIC50 | 5.34
COc1ncncc1-c1cn([C@@H]2O[C@](F)(CO[P@@](=O)(N[C@@H](C)C(=O)OC(C)C)Oc3ccccc3)[C@@H](OC(=O)C(C)C)[C@H]2OC(=O)C(C)C)cn1 | Severe acute respiratory syndrome coronavirus 2 | viral replication, inhibitor | A549-ACE2 | 24 h | pIC50 | 4.59
CCOc1nc2cccc(C(=O)O)c2n1Cc1ccc(-c2ccccc2-c2nnn[nH]2)cc1 | Severe acute respiratory syndrome coronavirus 2 | viral replication, inhibitor | Calu-3 | replicon | pIC50 | 5.98
O=[N+]([O-])NC(=S)NN=Cc1ccc(Br)cc1 | Leishmania tropica | parasite growth, MTT |  | 72 h, promastigote | pIC50 | 2.91
Nc1ncc(-c2cn([C@@H]3O[C@](F)(CO)[C@@H](O)[C@H]3O)cn2)cn1 | Severe acute respiratory syndrome coronavirus 2 | viral replication, inhibitor | A549-ACE2 | 24 h | pIC50 | < 4.00
Cc1c(O)cccc1C(=O)N[C@@H](CSc1ccccc1)[C@H](O)CN1C[C@H]2CCCC[C@H]2C[C@H]1C(=O)NC(C)(C)C | Severe acute respiratory syndrome coronavirus 2 | viral replication, inhibitor | Calu-3 | replicon | pIC50 | 5.39
N.N.[Cl][Pt][Cl] | NALM-6 | cell growth or viability, ATP luminescence |  | 10 µM, 72 h | inhibition | 97%
COc1ccc(C=NNC(=S)N[N+](=O)[O-])cc1OC | Leishmania tropica | parasite growth | J774.A1 | 72 h, intracellular, amastigote | pIC50 | 3.11
O=c1[nH]c2ccccc2n1C1CCN(CCCC(c2ccc(F)cc2)c2ccc(F)cc2)CC1 | Severe acute respiratory syndrome coronavirus 2 | viral replication, inhibitor | Caco-2 | replicon | pIC50 | 5.67
COc1cnc(OC)n2nc(NS(=O)(=O)c3c(OCC(F)F)cccc3C(F)(F)F)nc12 | L02 | cell growth or viability, CCK-8 |  | 0.78 µM, 72 h | inhibition | 0%
